According to ChEMBL document CHEMBL3804761, “Synthesis of a stable and orally bioavailable englerin analogue” (Bioorg Med Chem Lett, 2016):

Tests used:
Format in all cases: functional
U-251 = experiment: Growth inhibition of human U251 cells incubated for 48 hrs by sulforhodamine B assay; conditions: U-251, 48 h; for TGI: read-out: pTGI (converted)
Procedure, shortened: (§1)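 Tested in the standard NCI 60-cell-line protocol with two-day drug exposure and a sulforhodamine B endpoint. Compounds were first screened at a single final concentration of 10 µM, reported as growth percent. They were then run as five 10-fold dilutions starting from a high concentration of 100 µM to give dose-response curves.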

MDA-MB-435 = experiment: Growth inhibition of human MDA-MB-435 cells assessed as cell growth at 10 uM incubated for 48 hrs by sulforhodamine B assay relative to control; conditions: MDA-MB-435, 48 h, read-out: Activity
Procedure, shortened: (§2)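 Run in the standard NCI 60-cell-line screen. Cells were exposed to drug for two days, and the read-out was sulforhodamine B staining. Compound was tested at a single final concentration of 10 µM in every line, and results are reported as growth percent.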

[1] = Growth inhibition of human MOLT4 cells incubated for 48 hrs by sulforhodamine B assay; conditions: MOLT-4, 48 h; for TGI: read-out: pTGI (converted)
Procedure, shortened: (§3)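 NCI 60-cell-line panel, standard protocol. Cells exposed to compound for two days, growth read by sulforhodamine B staining. Tested at five 10-fold dilutions, top concentration 100 µM, to give dose-response curves.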

[2] = Growth inhibition of human COLO205 cells assessed as cell growth at 10 uM incubated for 48 hrs by sulforhodamine B assay relative to control; conditions: COLO 205, 48 h, read-out: Activity; procedure, shortened: as §2
[3] = Growth inhibition of human OVCAR3 cells incubated for 48 hrs by sulforhodamine B assay; conditions: OVCAR-3, 48 h; for TGI: read-out: pTGI (converted); procedure, shortened: as §3
A498 = experiment: Growth inhibition of human A498 cells incubated for 48 hrs by sulforhodamine B assay; conditions: A498, 48 h; for TGI: read-out: pTGI (converted)
[4] = Growth inhibition of human UACC257 cells incubated for 48 hrs by sulforhodamine B assay; conditions: UACC-257, 48 h; for CC50: read-out: pLC50 (the source's name) (converted); for TGI: read-out: pTGI (converted); procedure, shortened: as §1
[5] = Growth inhibition of human UO31 cells assessed as cell growth at 10 uM incubated for 48 hrs by sulforhodamine B assay relative to control; conditions: UO-31, 48 h, read-out: Activity
Procedure, shortened: (§4)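 NCI 60-cell line standard protocol, one-dose screen: single final concentration 10 µM, 2-day drug exposure, sulforhodamine B (SRB) endpoint; read-out is growth percent relative to untreated control.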

[6] = Growth inhibition of human SW620 cells incubated for 48 hrs by sulforhodamine B assay; conditions: SW-620, 48 h; for TGI: read-out: pTGI (converted); procedure, shortened: as §1
T47D = experiment: Growth inhibition of human T47D cells assessed as cell growth at 10 uM incubated for 48 hrs by sulforhodamine B assay relative to control; conditions: read-out: Activity; procedure, shortened: as §4
[7] = Growth inhibition of human UO31 cells incubated for 48 hrs by sulforhodamine B assay; conditions: UO-31, 48 h; for CC50: read-out: pLC50 (the source's name) (converted); for TGI: read-out: pTGI (converted); procedure, shortened: as §1
[8] = Growth inhibition of human HOP92 cells assessed as cell growth at 10 uM incubated for 48 hrs by sulforhodamine B assay relative to control; conditions: HOP-92, 48 h, read-out: Activity
Procedure, shortened: (§5)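 Single-dose screen in the NCI 60-cell-line panel at one final concentration of 10 µM. Two-day drug exposure with a sulforhodamine B endpoint. Values are growth percent for each cell line.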

786-0 [9] = experiment: Growth inhibition of human 786-0 cells incubated for 48 hrs by sulforhodamine B assay; conditions: 786-0, 48 h; for TGI: read-out: pTGI (converted); procedure, shortened: as §3
[10] = Growth inhibition of human IGROV1 cells incubated for 48 hrs by sulforhodamine B assay; conditions: IGROV-1, 48 h; for CC50: read-out: pLC50 (the source's name) (converted); for TGI: read-out: pTGI (converted); procedure, shortened: as §3
[11] = Growth inhibition of human LOXIMVI cells incubated for 48 hrs by sulforhodamine B assay; conditions: LOX IMVI; for TGI: read-out: pTGI (converted); procedure, shortened: as §3
[12] = Growth inhibition of human SNB19 cells assessed as cell growth at 10 uM incubated for 48 hrs by sulforhodamine B assay relative to control; conditions: SNB-19, 48 h, read-out: Activity; procedure, shortened: as §2
[13] = Growth inhibition of human HCT116 cells incubated for 48 hrs by sulforhodamine B assay; conditions: HCT-116, 48 h; for TGI: read-out: pTGI (converted); procedure, shortened: as §3
[14] = Growth inhibition of human OVCAR5 cells incubated for 48 hrs by sulforhodamine B assay; conditions: OVCAR-5, 48 h; for TGI: read-out: pTGI (converted); procedure, shortened: as §3
[15] = Growth inhibition of human MOLT4 cells assessed as cell growth at 10 uM incubated for 48 hrs by sulforhodamine B assay relative to control; conditions: MOLT-4, 48 h, read-out: Activity; procedure, shortened: as §2
786-0 [16] = experiment: Growth inhibition of human 786-0 cells assessed as cell growth at 10 uM incubated for 48 hrs by sulforhodamine B assay relative to control; conditions: 786-0, 48 h, read-out: Activity; procedure, shortened: as §2
SN12C = experiment: Growth inhibition of human SN12C cells incubated for 48 hrs by sulforhodamine B assay; conditions: for CC50: read-out: pLC50 (the source's name) (converted); for TGI: read-out: pTGI (converted); procedure, shortened: as §1
[17] = Growth inhibition of human TK10 cells assessed as cell growth at 10 uM incubated for 48 hrs by sulforhodamine B assay relative to control; conditions: TK-10, 48 h, read-out: Activity; procedure, shortened: as §4
[18] = Growth inhibition of human SNB19 cells incubated for 48 hrs by sulforhodamine B assay; conditions: SNB-19, 48 h; for CC50: read-out: pLC50 (the source's name) (converted); for TGI: read-out: pTGI (converted); procedure, shortened: as §1
[19] = Growth inhibition of human SF268 cells assessed as cell growth at 10 uM incubated for 48 hrs by sulforhodamine B assay relative to control; conditions: SF-268, 48 h, read-out: Activity; procedure, shortened: as §2
MCF7 = experiment: Growth inhibition of human MCF7 cells assessed as cell growth at 10 uM incubated for 48 hrs by sulforhodamine B assay relative to control; conditions: MCF7, 48 h, read-out: Activity; procedure, shortened: as §2
[20] = Growth inhibition of human SKOV3 cells incubated for 48 hrs by sulforhodamine B assay; conditions: SK-OV-3, 48 h; for TGI: read-out: pTGI (converted); procedure, shortened: as §1
HT-29 = experiment: Growth inhibition of human HT-29 cells assessed as cell growth at 10 uM incubated for 48 hrs by sulforhodamine B assay relative to control; conditions: HT-29, 48 h, read-out: Activity; procedure, shortened: as §2
[21] = Growth inhibition of human LOXIMVI cells assessed as cell growth at 10 uM incubated for 48 hrs by sulforhodamine B assay relative to control; conditions: LOX IMVI, read-out: Activity; procedure, shortened: as §5
[22] = Growth inhibition of human HOP92 cells incubated for 48 hrs by sulforhodamine B assay; conditions: HOP-92, 48 h; procedure, shortened: as §3

## CC(C)[C@@]12C[C@@H](NC(=O)CO)[C@@](C)(O1)[C@@H]1CC[C@@H](C)[C@H]1[C@@H]2OC(=O)/C=C/C1CCCCC1
U-251
  GI50: > 44.7 µM
  LC50 (concentration giving 50% net cell kill): > 44.7 µM
  TGI: > 44.7 µM
MDA-MB-435
  growth at 10 µM: 102%
[1]
  GI50: > 44.7 µM
  LC50: > 44.7 µM
  TGI: > 44.7 µM
[2]
  growth at 10 µM: 113%
[3]
  GI50: > 44.7 µM
  LC50: > 44.7 µM
  TGI: > 44.7 µM
A498
  LC50: > 44.7 µM
  TGI: 21.4 µM
A498; read-out: GI50
  GI50: 5.62 µM
A498; read-out: pGI50 (converted)
  GI50: 5.62 µM
[4]
  GI50: > 44.7 µM
  CC50: > 44.7 µM
  TGI: > 44.7 µM
[5]
  growth at 10 µM: 95.1%
[6]
  GI50: > 44.7 µM
  LC50 (50% lethal concentration): > 44.7 µM
  TGI: > 44.7 µM
T47D
  growth at 10 µM: 102%
[7]
  GI50: 10 µM
  CC50: > 44.7 µM
  TGI: 30.2 µM
[8]
  growth at 10 µM: 120%
786-0 [9]
  GI50: > 44.7 µM
  LC50: > 44.7 µM
  TGI: > 44.7 µM
[10]
  GI50: > 44.7 µM
  CC50: > 44.7 µM
  TGI: > 44.7 µM
[11]
  GI50: > 44.7 µM
  LC50: > 44.7 µM
  TGI: > 44.7 µM
[12]
  growth at 10 µM: 103%
[13]
  GI50: > 44.7 µM
  LC50: > 44.7 µM
  TGI: > 44.7 µM
[14]
  GI50: > 44.7 µM
  LC50: > 44.7 µM
  TGI: > 44.7 µM
[15]
  growth at 10 µM: 98%
786-0 [16]
  growth at 10 µM: 100%
SN12C
  GI50: > 44.7 µM
  CC50: > 44.7 µM
  TGI: > 44.7 µM
[17]
  growth at 10 µM: 94.1%
[18]
  GI50: > 44.7 µM
  CC50: > 44.7 µM
  TGI: > 44.7 µM
[19]
  growth at 10 µM: 106%
MCF7
  growth at 10 µM: 94%
[20]
  GI50: > 44.7 µM
  LC50: > 44.7 µM
  TGI: > 44.7 µM
HT-29
  growth at 10 µM: 97.4%

## CC(C)[C@@]12C[C@@H](NC(=O)CF)[C@@](C)(O1)[C@@H]1CC[C@@H](C)[C@H]1[C@@H]2OC(=O)/C=C/c1ccccc1
MDA-MB-435
  growth at 10 µM: 106%
[2]
  growth at 10 µM: 103%
[5]
  growth at 10 µM: 91.1%
T47D
  growth at 10 µM: 78.4%
[8]
  growth at 10 µM: 75.8%
[21]
  growth at 10 µM: 102%
[12]
  growth at 10 µM: 104%
[15]
  growth at 10 µM: 96.5%
786-0 [16]
  growth at 10 µM: 97.3%
[17]
  growth at 10 µM: 104%
[19]
  growth at 10 µM: 97.7%
MCF7
  growth at 10 µM: 106%
HT-29
  growth at 10 µM: 109%

## C/C(=C\C(=O)O[C@H]1[C@@H]2[C@H](C)CC[C@H]2[C@]2(C)O[C@@]1(C(C)C)C[C@H]2NC(=O)CO)c1ccccc1
U-251
  GI50: 43.7 µM
  LC50 (concentration giving 50% net cell kill): > 100 µM
  TGI: > 100 µM
MDA-MB-435
  growth at 10 µM: 106%
[1]
  GI50: 25.7 µM
  LC50: > 100 µM
  TGI: 81.3 µM
[2]
  growth at 10 µM: 107%
[3]
  GI50: 32.4 µM
  LC50: > 100 µM
  TGI: 93.3 µM
A498
  LC50: 23.4 µM
  TGI: 4.27 µM
A498; read-out: GI50
  GI50: 1.15 µM
A498; read-out: pGI50 (converted)
  GI50: 1.15 µM
[4]
  GI50: 34.7 µM
  CC50: > 100 µM
  TGI: > 100 µM
[5]
  growth at 10 µM: 17.5%
[6]
  GI50: 45.7 µM
  LC50 (50% lethal concentration): > 100 µM
  TGI: > 100 µM
T47D
  growth at 10 µM: 89.3%
[7]
  GI50: 3.02 µM
  CC50: > 100 µM
  TGI: 12 µM
[8]
  growth at 10 µM: 87.1%
786-0 [9]
  GI50: 33.9 µM
  LC50: > 100 µM
  TGI: > 100 µM
[10]
  GI50: > 100 µM
  CC50: > 100 µM
  TGI: > 100 µM
[21]
  growth at 10 µM: 100%
[11]
  GI50: 27.5 µM
  LC50: > 100 µM
  TGI: > 100 µM
[12]
  growth at 10 µM: 108%
[22]
  GI50: 21.9 µM
  LC50: > 100 µM
[22]; read-out: pTGI (converted)
  TGI: 81.3 µM
[13]
  GI50: 32.4 µM
  LC50: > 100 µM
  TGI: > 100 µM
[14]
  GI50: 70.8 µM
  LC50: > 100 µM
  TGI: > 100 µM
[15]
  growth at 10 µM: 125%
786-0 [16]
  growth at 10 µM: 93.5%
SN12C
  GI50: 11.5 µM
  CC50: > 100 µM
  TGI: 66.1 µM
[17]
  growth at 10 µM: 109%
[18]
  GI50: 74.1 µM
  CC50: > 100 µM
  TGI: > 100 µM
[19]
  growth at 10 µM: 106%
MCF7
  growth at 10 µM: 89.7%
[20]
  GI50: 30.2 µM
  LC50: > 100 µM
  TGI: > 100 µM
HT-29
  growth at 10 µM: 98.7%
